Molecules are shown by their SMILES. Unmarked numbers belong to inactive results. Inconclusive results are not listed. Active and inactive are the calls of the source.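 The calls were made as follows, unless noted: active = inhibition over a set limit, the all-compound mean plus 3 SD, in both replicate runs; inconclusive = over that limit in just one replicate run; inactive = at or under that limit in both runs.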

The nature of test [1]: OD615 S. cerevisiae growth inhibition, permissive medium, pilot counter-assay, permissive growth control for S. cerevisiae lifespan shortening project (AID 705;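 active = growth inhibition above 25% in both replicates, a cutoff set 3 SD above the mean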). Conditions: OD615, 24 h, at 10 µM, hits give high values. A digest of the protocol: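 System: S. cerevisiae with engineered DeaD lifespan system. Medium: SC raffinose/galactose permissive medium. Doses: single compound dose of 10 µM, 0.25% DMSO final. Schedule: 24 h exposure, 30 °C. Measured by: OD615 turbidity read. Read-out: growth inhibition.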

Test [2] is described as follows: Restrictive medium S. cerevisiae growth inhibition, OD615, pilot screen of yeast lifespan reduction project, restrictive growth control (AID 706;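 active = growth inhibition above a set limit, 3 SD over mean compound inhibition, in both replicates, cut at about 43% in these data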). Conditions: OD615, 48 h, at 10 µM, hits give high values. The method in brief: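 Assay system – genetically modified Saccharomyces cerevisiae, DeaD replicative lifespan assay strain · Medium – CSMM-D glucose medium · Doses – 10 µM compound, 0.25% DMSO · Times – 4 h pre-incubation, 48 h exposure at 30 °C · Signal – optical density at 615 nm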

Test [3] can be described thus: viability gain of MRP-1-high H69AR cells under doxorubicin, pilot screen, MRP-1 activator project, CellTiter-Glo, duplicate (AID 807;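 active = viability increase at or above a cutoff of the median across tested compounds plus 3 SD, cut at about 8.5% in these data, passing the limit was not always enough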;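 also: compound pretreatment 18-22 h then 72 h combined with doxorubicin; 0% = doxorubicin alone and 100% = vehicle without doxorubicin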). As to conditions: H69AR viability with doxorubicin, CellTiter-Glo luminescence; at 10 µM; hits give high values.
Test [4] can be described thus: growth suppression of beta-catenin knockout HCT116, pilot screen, human colon tumor cells (AID 823;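 active = cell viability at or below a set limit in both duplicate runs, the limit being the all-compound median minus 4 SD, cut at about 23% in these data, passing the limit was not always enough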;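 also: 0% = wells killed by 20 µM Hyamine and 100% = untreated DMSO cell wells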). Conditions: CellTiter-Glo, 60 h, at 10 µM, hits give low values.
A short description of test [5]: inhibitors of the yeast RAM network, pilot screen, dse1pr::URA3 reporter, 5-FOA selection (AID 869).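 Also: 0% = DMSO wells with no growth and 100% = 10 µM 1-NA-PP1 with full growth; RAM network block rescues cells from 5-FOA so hits raise OD615 growth.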 Conditions: S. cerevisiae dse1pr::URA3 5-FOA growth, OD615, 2 d; at 10 µM; hits give high values; strain carries analog-sensitive mutant Cbk1 kinase.
Test [6] in a line: RAM signaling pathway blockade in yeast – S. cerevisiae, Pdr1DBD-CYC8 efflux-inhibited sensitized strain, primary screen (AID 1298;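 active = RAM network inhibition above 8.4% in each of two replicates, 3 SD over the compound average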;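 also: 0% = DMSO untreated cells without growth and 100% = 10 µM 1-NA-PP1 full growth; higher means more yeast growth rescued from 5-FOA killing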). Conditions: S. cerevisiae cbk1-as DSE1-URA3 strain, 5-FOA growth OD615, 2 d; at 50 µM; hits give high values.

Consider `Cc1cc(C)nc(/N=c2/ssnc2Cl)c1`, for which the growth inhibition in test [1] is 100% (active); in test [2], 89.9% (active). In addition, the viability increase in test [3] is -7.78%. Also, the viability in test [4] was 30.8%. The inhibition in test [5] was 1.81%. For the same molecule, the RAM network inhibition in test [6] was -2.52%.
Consider `CC1(C)Cc2c(c(=S)nc(-c3ccccc3)n2CCOCCO)CO1`, for which the values for the growth inhibition in test [1] and in test [2] were -16.5% and 19.6%, respectively. Also, in test [3], the viability increase is -2.12%. Moreover, the viability in test [4] is 98.2%. In addition, the inhibition in test [5] is 0.775%. Besides, the RAM network inhibition in test [6] is 4.58%.
With `CCOc1ccc(NC(=O)C2CC(C)=C(C)CC2C(=O)O)cc1` (stereo not given), the growth inhibition in test [1] was -13.3%; in test [2] it was 2.49%. For the same molecule, the viability increase in test [3] was -1.85%. For the same molecule, the viability in test [4] was 99.1%. For the same molecule, the inhibition in test [5] was 1.79%. The RAM network inhibition in test [6] is 1.67%.
For `Cc1cc(=O)n2[nH]c(C)c(-c3ccc(Cl)cc3)c2n1`, the results for the growth inhibition in test [1] and in test [2] were 3.86% and -11.8%, respectively. Further, the viability increase in test [3] is -5.81%. Also, the viability in test [4] is 34.2%. Further, in test [5], the inhibition was 2.29%. Also, the RAM network inhibition in test [6] was 5.64%.
Regarding `CCOC(=O)c1nc(-c2ccc3c(c2)OCO3)[nH]c1C`, the growth inhibition is -0.36% in test [1] and -0.67% in test [2]. Further, the viability increase in test [3] is -6.6%. Also, the viability in test [4] was 29.7%. Besides, the inhibition in test [5] is 3.15%. The RAM network inhibition in test [6] is 1.76%.
For the molecule `CCOC(=O)C1CCN(C(=O)Cc2c(C(=O)O)[nH]c3ccccc23)CC1`, the growth inhibition in test [1] was -13.4%; in test [2] it was -1.88%. Also, in test [3], the viability increase was -1.36%. For the same molecule, the viability in test [4] is 90.5%. The inhibition in test [5] was 0.02%. The RAM network inhibition in test [6] is 3.12%.
Take `COc1cccc(-c2nnc(NC(=O)c3cccc(F)c3)o2)c1`: the growth inhibition in test [1] was -12.9%; in test [2] it was 10.2%. Besides, the viability increase in test [3] was 0.12%. Further, the viability in test [4] was 15.9% (active). The inhibition in test [5] is 1.04%. The RAM network inhibition in test [6] was 0.35%.
Consider `CC1(C)OC(=O)C(=C2CCCN2)C(=O)O1`, for which the growth inhibition in test [1] is 0.65%; in test [2], -5.36%. The viability increase in test [3] was -1.34%. In addition, the viability in test [4] is 105%. Also, the inhibition in test [5] is 0.815%. Moreover, the RAM network inhibition in test [6] was 6.12%.
On to `OCCN1CCN(c2ncnc3c2sc2nc(N4CCOCC4)c4c(c23)CCC4)CC1`, for which the figures for the growth inhibition in test [1] and in test [2] were -16.4% and -3.42%, respectively. Moreover, in test [3], the viability increase is -7.68%. In test [4], the viability was 55.3%. For the same molecule, the inhibition in test [5] was 1.13%. For the same molecule, the RAM network inhibition in test [6] was 2.39%.
Turning to `C[C@@H](NC(=O)c1coc(=O)c(Br)c1)c1ccccc1`, the growth inhibition in test [1] is -24.5%; in test [2] it was 3.37%. Also, the viability increase in test [3] is -8.28%. Further, in test [4], the viability was 63.7%. The inhibition in test [5] was 3.79%. Further, the RAM network inhibition in test [6] is 7.48%.
Take `CN(C(=O)c1ccc(NC(=O)c2cnccn2)cc1)C1CCCCC1`: the growth inhibition is 2.12% in test [1] and 7.4% in test [2]. For the same molecule, the viability increase in test [3] is -1.47%. Further, the viability in test [4] was 99.9%. In test [5], the inhibition was 0.62%. For the same molecule, the RAM network inhibition in test [6] was 6.39%.
For `Cc1cc(C)n(-c2cc(=O)n(C)c(=O)n2C)n1`, the growth inhibition is 1.39% in test [1] and -9.85% in test [2]. In addition, the viability increase in test [3] was -2.96%. Moreover, the viability in test [4] is 92.3%. Besides, the inhibition in test [5] is 0.755%. The RAM network inhibition in test [6] was 4.35%.
Regarding `CC1CCc2sc3nc(N4CCN(CCO)CC4)n4ncnc4c3c2C1` (stereo not given), the values for the growth inhibition in test [1] and in test [2] were -9.92% and 7.57%, respectively. Also, in test [3], the viability increase is -7.82%. For the same molecule, the viability in test [4] is 73.3%. Further, the inhibition in test [5] was 0.655%. The RAM network inhibition in test [6] is 5.04%.
For the molecule `CCC(=O)NC(C)c1nc2ccccc2n1C` (stereo not given), the growth inhibition in test [1] was -9.66%; in test [2], -2.13%. For the same molecule, the viability increase in test [3] was -1.61%. Besides, the viability in test [4] is 102%. In test [5], the inhibition is 1.37%. Further, the RAM network inhibition in test [6] was 7.64%.
As for `C=CCn1c(=O)[nH]c2cc(C(=O)N3CCN(c4cccc(Cl)c4)CC3)ccc2c1=O`, the growth inhibition was -16.5% in test [1] and -12.3% in test [2]. In test [3], the viability increase was -6.95%. In test [4], the viability was 79.3%. In addition, in test [5], the inhibition was 3.33%. Also, the RAM network inhibition in test [6] is 3.07%.
Regarding `Cc1sc(NC(=O)c2ccco2)c(C(c2cccnc2)N2CCN(c3ccc(F)cc3)CC2)c1C` (stereo not given), the growth inhibition in test [1] was -8.72%; in test [2] it was 6.02%. Moreover, in test [3], the viability increase is -5.73%. For the same molecule, the viability in test [4] was 13.3% (active). The inhibition in test [5] was 1.42%. The RAM network inhibition in test [6] was 7.4%.
`O=C(Nc1nn[nH]n1)c1cccc(Oc2ccccc2)c1`: the figures for the growth inhibition in test [1] and in test [2] were -18.5% and 8.51%, respectively. For the same molecule, the viability increase in test [3] was -0.81%. Besides, the viability in test [4] was 96.5%. Further, the inhibition in test [5] is 3.22%. Also, in test [6], the RAM network inhibition was 7.27%.
Take `CCOC(=O)C1CCCN(C(=O)CC(C)c2ccccc2)C1` (stereo not given): the growth inhibition in test [1] was -14.4%; in test [2], -0.005%. The viability increase in test [3] was -1.25%. For the same molecule, the viability in test [4] is 104%. Moreover, the inhibition in test [5] is 1.57%. Further, the RAM network inhibition in test [6] was 3.91%.
Regarding `COc1ccc(C(=O)OCCN2C(=O)c3ccccc3C2=O)cc1OC`, the growth inhibition in test [1] is 6.76%; in test [2], 3.49%. Besides, in test [3], the viability increase is -1.79%. Further, the viability in test [4] was 117%. Moreover, the inhibition in test [5] was 0.34%. In addition, in test [6], the RAM network inhibition is 0.93%.
Consider `Cc1ccc(CNC(=O)CCS(=O)(=O)c2cccc3nonc23)cc1`, for which the growth inhibition in test [1] is 8.16%; in test [2], -4.57%. For the same molecule, the viability increase in test [3] was -0.35%. Also, the viability in test [4] was 98.8%. Besides, in test [5], the inhibition is 1.71%. The RAM network inhibition in test [6] is 5.43%.

The record behind these values is PubChem BioAssay.
